# How the values were obtained:
# Mus musculus [1] = assay: Percent treated was determined after administration at 125 mg/kg orally; type: functional; conditions: route oral
# Summary of the method: (§1)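 Female BDF₁ mice bearing subcutaneous M5076 (10⁶ cells, axillary). Oral dosing in saline or 5% DMA/0.5% CMC on days 1, 4, 7, 10, 13 and 16. Groups of six (three at 400 mg/kg), nine untreated controls. T/C (%) = median survival day of treated/median survival day of untreated controls × 100; 60-day survivors also recorded.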
# Mus musculus [2] = assay: Weight change in M5076 mouse reticulum cell sarcoma after administration at 500 mg/kg orally; type: functional; conditions: route oral
# Summary of the method: (§2)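 Female BDF₁ mice with subcutaneous axillary M5076 (10⁶ cells), oral dosing on days 1, 4, 7, 10, 13 and 16 in saline or 5% DMA/0.5% CMC. Body weight change (g) = mean weight on day 20 minus mean weight on day 1.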
# Mus musculus [3] = assay: Weight change in M5076 mouse reticulum cell sarcoma after administration at 250 mg/kg orally; type: functional; conditions: route oral; summary of the method: as §2
# Mus musculus [4] = assay: Percent inhibition against M5076 mouse reticulum cell sarcoma after administration at 750 mg/kg orally on day 20; type: functional; conditions: M5076, 480 h, route oral
# Summary of the method: (§3)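 M5076 cells (10⁶ viable, counted by Trypan blue exclusion) implanted subcutaneously into the axillary region of female BDF₁ mice. Drug given orally on days 1, 4, 7, 10, 13 and 16 after inoculation, in saline or in 5% dimethylacetamide/0.5% carboxymethyl cellulose. Six mice per group (three at 400 mg/kg); untreated controls, nine mice. Tumor volume = 0.5 × length × width²; inhibition (%) = (1 − Vt/Vc) × 100 on day 20.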
# Mus musculus [5] = assay: Tested for 60-day survivors after administration at 125 mg/kg orally in M5076 mouse reticulum cell sarcoma; type: functional; conditions: route oral
# Summary of the method: (§4)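 Female BD2F1 mice were implanted s.c. with 1 × 10^6 M5076 cells and dosed orally on days 1, 4, 7, 10, 13 and 16. Vehicle was saline or 5% DMA in 0.5% CMC. Groups had six mice (three at 400 mg/kg), with nine untreated controls. The number of mice alive at 60 days was counted.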
# Mus musculus [6] = assay: Percent inhibition against M5076 mouse reticulum cell sarcoma after administration at 125 mg/kg orally on day 20; type: functional; conditions: M5076, 480 h, route oral; summary of the method: as §3
# Mus musculus [7] = assay: Percent treated was determined after administration at 250 mg/kg orally; type: functional; conditions: route oral; summary of the method: as §1
# Mus musculus [8] = assay: Weight change in M5076 mouse reticulum cell sarcoma after administration at 750 mg/kg orally; type: functional; conditions: route oral; summary of the method: as §2
# Mus musculus [9] = assay: Weight change in M5076 mouse reticulum cell sarcoma after administration at 125 mg/kg orally; type: functional; conditions: route oral; summary of the method: as §2
# Mus musculus [10] = assay: Percent treated was determined after administration at 62.5 mg/kg orally; type: functional; conditions: route oral; summary of the method: as §1
# Mus musculus [11] = assay: Percent inhibition against M5076 mouse reticulum cell sarcoma after administration at 62.5 mg/kg orally on day 20; type: functional; conditions: M5076, 480 h, route oral; summary of the method: as §3
# Mus musculus [12] = assay: Percent inhibition against M5076 mouse reticulum cell sarcoma after administration at 500 mg/kg orally on day 20; type: functional; conditions: M5076, 480 h, route oral; summary of the method: as §3
# Mus musculus [13] = assay: Percent treated was determined after administration at 750 mg/kg orally; type: functional; conditions: route oral; summary of the method: as §1
# Mus musculus [14] = assay: Tested for 60-day survivors after administration at 250 mg/kg orally in M5076 mouse reticulum cell sarcoma; type: functional; conditions: route oral; summary of the method: as §4
# Mus musculus [15] = assay: Weight change in M5076 mouse reticulum cell sarcoma after administration at 62.5 mg/kg orally; type: functional; conditions: route oral; summary of the method: as §2
# Mus musculus [16] = assay: Percent treated was determined after administration at 500 mg/kg orally; type: functional; conditions: route oral; summary of the method: as §1
# Mus musculus [17] = assay: Tested for 60-day survivors after administration at 750 mg/kg orally in M5076 mouse reticulum cell sarcoma; type: functional; conditions: route oral; summary of the method: as §4
# Mus musculus [18] = assay: Percent inhibition against M5076 mouse reticulum cell sarcoma after administration at 250 mg/kg orally on day 20; type: functional; conditions: M5076, 480 h, route oral; summary of the method: as §3
# Mus musculus [19] = assay: Tested for 60-day survivors after administration at 62.5 mg/kg orally in M5076 mouse reticulum cell sarcoma; type: functional; conditions: route oral; summary of the method: as §4
# Mus musculus [20] = assay: Tested for 60-day survivors after administration at 500 mg/kg orally in M5076 mouse reticulum cell sarcoma; type: functional; conditions: route oral; summary of the method: as §4
# [21] = Tested in vitro inhibitory activity against human oral epidermoid carcinoma KB cells; type: functional, cell-based
# Summary of the method: (§5)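 MTT growth assay: 2 × 10³ cells/well exposed to compound or left untreated for 72 h. MTT then added for 4 h more; formazan dissolved in DMSO and OD read at 540 nm. % inhibition = [1 − OD sample/OD control] × 100. IC₅₀ (μM) is the concentration giving 50% growth inhibition. Single-concentration inhibition measured at 100 μg/mL.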
# L1210 = assay: Tested in vitro inhibitory activity against murine leukemia L1210; type: functional, cell-based; conditions: Mus musculus; summary of the method: as §5
# Mus musculus [22] = assay: Percent treated was determined after administration at 200 mg/kg orally; type: functional; conditions: route oral; summary of the method: as §1
# Mus musculus [23] = assay: Weight change in M5076 mouse reticulum cell sarcoma after administration at 100 mg/kg orally; type: functional; conditions: route oral; summary of the method: as §2
# Mus musculus [24] = assay: Percent inhibition against M5076 mouse reticulum cell sarcoma after administration at 400 mg/kg orally on day 20; type: functional; conditions: M5076, 480 h, route oral; summary of the method: as §3
# SW48 = assay: Tested in vitro against SW-48 human colon adenocarcinoma; type: functional, cell-based; summary of the method: as §5
# Mus musculus [25] = assay: Weight change in M5076 mouse reticulum cell sarcoma after administration at 200 mg/kg orally; type: functional; conditions: route oral; summary of the method: as §2
# MCF7 = assay: Tested in vitro against MCF-7 human breast adenocarcinoma; type: functional, cell-based; summary of the method: as §5
# Mus musculus [26] = assay: Tested for 60-day survivors after administration at 100 mg/kg orally in M5076 mouse reticulum cell sarcoma; type: functional; conditions: route oral; summary of the method: as §4
# MKN-45 = assay: Tested in vitro against MKN-45 human stomach adenocarcinoma; type: functional, cell-based; conditions: MKN-45, Stomach; summary of the method: as §5
# ST-KM-1 = assay: Tested in vitro against ST-KM human stomach adenocarcinoma; type: functional, cell-based; conditions: ST-KM-1, Stomach; summary of the method: as §5
# Mus musculus [27] = assay: Percent treated was determined after administration at 100 mg/kg orally; type: functional; conditions: route oral; summary of the method: as §1
# COLO 320 = assay: Tested in vitro against colo-320 human colon adenocarcinoma; type: functional, cell-based; conditions: COLO 320, Colon; summary of the method: as §5
# Mus musculus [28] = assay: Tested for 60-day survivors after administration at 300 mg/kg orally in M5076 mouse reticulum cell sarcoma; type: functional; conditions: route oral; summary of the method: as §4
# HT-1080 = assay: Tested in vitro against HT1080 cell line human fibrosarcoma; type: functional, cell-based; summary of the method: as §5
# HOS-TE85 = assay: Tested in vitro against MNNG/HOS cell line human osteosarcoma; type: functional, cell-based; summary of the method: as §5
# PC-8 = assay: Tested in vitro against PC-8 human lung adenocarcinoma; type: functional, cell-based; summary of the method: as §5
# Mus musculus [29] = assay: Tested for 60-day survivors after administration at 200 mg/kg orally in M5076 mouse reticulum cell sarcoma; type: functional; conditions: route oral; summary of the method: as §4
# PC-9 = assay: Tested in vitro against PC-9 human lung adenocarcinoma; type: functional, cell-based; summary of the method: as §5
# [30] = system: KATO III stomach cancer cell line; assay: Tested in vitro against KATO-III human stomach adenocarcinoma; type: functional, cell-based; summary of the method: as §5
# PC-13 = assay: Tested in vitro against PC-13 human lung large cell carcinoma; type: functional, cell-based; summary of the method: as §5
# Mus musculus [31] = assay: Tested for 60-day survivors after administration at 400 mg/kg orally in M5076 mouse reticulum cell sarcoma; type: functional; conditions: route oral; summary of the method: as §4
# Mus musculus [32] = assay: Percent inhibition against M5076 mouse reticulum cell sarcoma after administration at 300 mg/kg orally on day 20; type: functional; conditions: M5076, 480 h, route oral; summary of the method: as §3
# Mus musculus [33] = assay: Percent inhibition against M5076 mouse reticulum cell sarcoma after administration at 200 mg/kg orally on day 20; type: functional; conditions: M5076, 480 h, route oral; summary of the method: as §3
# Mus musculus [34] = assay: Percent inhibition against M5076 mouse reticulum cell sarcoma after administration at 100 mg/kg orally on day 20; type: functional; conditions: M5076, 480 h, route oral; summary of the method: as §3
# Mus musculus [35] = assay: Weight change in M5076 mouse reticulum cell sarcoma after administration at 400 mg/kg orally; type: functional; conditions: route oral; summary of the method: as §2
# OST = assay: Tested in vitro against OST human osteosarcoma; type: functional, cell-based; summary of the method: as §5
# KKLS = assay: Tested in vitro against KKLS human stomach adenocarcinoma; type: functional, cell-based; summary of the method: as §5
# Mus musculus [36] = assay: Percent treated was determined after administration at 300 mg/kg orally; type: functional; conditions: route oral; summary of the method: as §1
# Mus musculus [37] = assay: Weight change in M5076 mouse reticulum cell sarcoma after administration at 300 mg/kg orally; type: functional; conditions: route oral; summary of the method: as §2
# A-375 = assay: Tested in vitro against A-375 cell line human melanoma; type: functional, cell-based; summary of the method: as §5
# Mus musculus [38] = assay: Percent treated was determined after administration at 400 mg/kg orally; type: functional; conditions: route oral; summary of the method: as §1
# QG-95 = assay: Tested in vitro against QG-95 human squamous cell carcinoma; type: functional, cell-based; summary of the method: as §5
compound,measurement,setting,value
C[C@H]1O[C@@H](n2cc(F)c(=O)[nH]c2=O)[C@H](O)[C@@H]1O [DOXIFLURIDINE],T/C,Mus musculus [1],98%
same,Weight change,Mus musculus [2],2.5 g
same,Weight change,Mus musculus [3],2 g
same,inhibition in vivo at 750 mg/kg,Mus musculus [4],50%
same,Survivors,Mus musculus [5],0
same,inhibition in vivo at 125 mg/kg,Mus musculus [6],18%
same,T/C,Mus musculus [7],86%
same,Weight change,Mus musculus [8],0.8 g
same,Weight change,Mus musculus [9],1.8 g
same,T/C,Mus musculus [10],88%
same,inhibition in vivo at 62.5 mg/kg,Mus musculus [11],8%
same,inhibition in vivo at 500 mg/kg,Mus musculus [12],19%
same,T/C,Mus musculus [13],92%
same,Survivors,Mus musculus [14],0
same,Weight change,Mus musculus [15],2.8 g
same,T/C,Mus musculus [16],104%
same,Survivors,Mus musculus [17],0
same,inhibition in vivo at 250 mg/kg,Mus musculus [18],15%
same,Survivors,Mus musculus [19],0
same,Survivors,Mus musculus [20],0
Cc1cn([C@@H]2O[C@H](CO)C=C2C#N)c(=O)[nH]c1=O,IC50,[21],30.4 µM
same,IC50,L1210,12.4 µM
Cl.N#C[C@H]1[C@H](O)[C@@H](CO)O[C@H]1n1ccc(N)nc1=O,T/C,Mus musculus [22],136%
same,Weight change,Mus musculus [23],1.7 g
same,inhibition in vivo at 400 mg/kg,Mus musculus [24],99%
same,IC50,SW48,> 350 µM
same,Weight change,Mus musculus [25],2 g
same,IC50,MCF7,1.75 µM
same,IC50,[21],5.2 µM
same,Survivors,Mus musculus [26],0
same,IC50,MKN-45,15.9 µM
same,IC50,ST-KM-1,9.71 µM
same,T/C,Mus musculus [27],118%
same,IC50,COLO 320,1.4 µM
same,Survivors,Mus musculus [28],0
same,IC50,HT-1080,0.53 µM
same,IC50,HOS-TE85,23.6 µM
same,IC50,PC-8,15.9 µM
same,IC50,L1210,0.53 µM
same,Survivors,Mus musculus [29],2
same,IC50,PC-9,15.3 µM
same,IC50,[30],55.6 µM
same,IC50,PC-13,86.8 µM
same,Survivors,Mus musculus [31],1
same,inhibition in vivo at 300 mg/kg,Mus musculus [32],97%
same,inhibition in vivo at 200 mg/kg,Mus musculus [33],93%
same,inhibition in vivo at 100 mg/kg,Mus musculus [34],79%
same,Weight change,Mus musculus [35],1.1 g
same,IC50,OST,22.2 µM
same,IC50,KKLS,350 µM
same,T/C,Mus musculus [36],120%
same,Weight change,Mus musculus [37],1 g
same,IC50,A-375,1.4 µM
same,T/C,Mus musculus [38],133%
same,IC50,QG-95,138 µM

# From ChEMBL document CHEMBL1126568, “Nucleosides and nucleotides. 122. 2'-C-cyano-2'-deoxy-1-beta-D-arabinofuranosylcytosine and its derivatives. A new class of nucleoside with a broad antitumor spectrum” (J Med Chem, 1993)
